In ChEMBL document CHEMBL4304791, “DABMA: A Derivative of ABMA with Improved Broad-Spectrum Inhibitory Activity of Toxins and Viruses” (ACS Med Chem Lett, 2019):
The source made the active and inactive calls. The rule behind the calls is not given here.

What was measured:
[1] = Selectivity index, ratio of CC50 for cytotoxicity against human HeLa cells to ratio of EC50 for Antiviral activity against Zaire EBOV-mayinga strain expressing GFP infected in human HeLa cells; assay type: toxicity, cell-based; settings: read-out: Ratio CC50/EC50
Zaire ebolavirus [2] = assay: Potency index, ratio of ABMA EC50 to compound EC50 for antiviral activity against Zaire Ebola virus -Mayinga expressing GFP infected in human HeLa cells; assay type: functional, 1976
Lyssavirus rabies = assay: Antiviral activity against RABV infected in BSR cells preincubated for 4 hrs followed by viral infection and further incubated with compounds for 24 hrs by immunostaining-based assay; assay type: functional, organism-based
Method in brief: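 BSR cells were pretreated 4 h with compound, then infected with RABV (MOI = 14) for 1 h. Cells were washed and kept with compound for 24 h, then fixed and immunostained for the RABV ribonucleocapsid (RNP). Nuclei and RNP images from 15 fields per well (>10,000 cells) were used to calculate percent inhibition.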

L929 [3] = assay: Cytoprotective activity in Pseudomonas aeruginosa exotoxin-induced toxicity in mouse L929 cells assessed as protection of protein synthesis after 18 hrs followed by replacement of [14c]-Leucine containing medium and measured after 4 hrs by liquid scintillation analysis by liquid scintillation analysis; assay type: functional, cell-based
Method in brief: (§1)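 L929 cells were intoxicated with increasing doses of Pseudomonas exotoxin A for 18 h with compound (30 μM) or DMSO present. Protein synthesis was measured; duplicate wells, mean ± SD, one representative experiment (n = 3).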

A549 [4] = assay: Cytoprotection activity against diphtheria toxin-induced cytotoxicity against human A549 cells assessed as effect on protein synthesis incubated for 20 hrs followed by replacement of [14c]-Leucine containing medium and measured after 4 hrs by liquid scintillation analysis; assay type: functional, cell-based
Method in brief: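 A549 cells were incubated with compound and then challenged with increasing DT concentrations. DT cytotoxicity was read as protein synthesis inhibition. Data are mean of duplicate wells ± SD from one representative experiment (n = 3).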

A549 [5] = assay: Inhibition of diphtheria induced toxicity in human A549 cells assessed as protection factor at 15 uM incubated for 20 hrs followed by replacement of [14c]-Leucine containing medium and measured after 4 hrs by liquid scintillation analysis relative to untreated control; assay type: functional
Method in brief: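 A549 cells were incubated with Baf A1 (0.15 nM), DABMA (15 μM), both, or DMSO vehicle before DT was added, with the compounds kept present throughout. Toxin protection was read as protein synthesis and expressed as protection factor.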

A549 [6] = assay: Increase in cholesterol accumulation in human A549 cells at 30 uM incubated for 18 hrs by choelesterol-avid filipin-3 staining based confocal microscopic analysis; assay type: functional, cell-based
Method in brief: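 A549 cells were treated 18 h with compound or DMSO, fixed, and stained with Filipin III for cholesterol. Confocal imaging; fluorescence quantified in >30 cells (mean ± SEM), unpaired t test versus DMSO.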

DLD-1 = assay: Cytoprotection activity in human DLD1 cells assessed as inhibition of diphtheria induced toxicity incubated for 20 hrs followed by replacement of [14c]-Leucine containing medium and measured after 4 hrs by liquid scintillation analysis; assay type: functional, cell-based
A549 [7] = assay: Induction of lysosomal activation in human A549 cells assessed as increase in endosomal volume by measuring Lamp 1 expression at 30 uM incubated for 6 hrs by immunostaining based confocal microscopic analysis; assay type: functional, cell-based
Vero [8] = assay: Inhibition of TcsL-induced cytotoxicity against African green monkey Vero cells assessed as reversal of toxin-induced cell rounding after 16 hrs by inverted microscopic analysis; assay type: functional, cell-based; settings: Chlorocebus sabaeus
Method in brief: (§2)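 Vero cells were given compound (30 μM) or DMSO, then increasing doses of TcdB for 4 h or TcsL for 16 h. Cell rounding was imaged by inverted microscope. Rounded cells were counted and normalised to total Hoechst-counterstained cells (>100 cells per treatment).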

A549 [9] = assay: Induction of morphological changes in human A549 cells assessed as change in golgi apparatus at 30 uM incubated for 24 hrs by cyto-painter dye based inverted microscopic method; assay type: functional, cell-based
A549 [10] = assay: Induction of lysosomal activation in human A549 cells assessed as increase in endosomal volume by measuring Rab7 expression at 30 uM incubated for 6 hrs by immunostaining based confocal microscopic analysis; assay type: functional, cell-based
Method in brief: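 A549 cells were pretreated 6 h with compound or DMSO and immunostained for Rab7, with DAPI nuclei. Confocal imaging; fluorescence quantified in >30 cells (mean ± SEM), unpaired t test versus DMSO.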

HUVEC [11] = assay: Cytotoxicity against HUVEC assessed as reduction in cell viability at >100 uM incubated for 20 hrs and measured after 2 hrs by Alamar blue assay; assay type: cell-based; settings: human
A549 [12] = assay: Cytotoxicity against human A549 cells assessed as reduction in cell viability at 15 uM incubated for 20 hrs in presence of bafilomycin A1; assay type: cell-based; settings: a549, 20 h
A549 [13] = assay: Selectivity index, ratio of CC50 for cytotoxicity against human A549 cells to EC50 for cytoprotective activity in diphtheria-induced cytotoxicity in human A549 cells
Vero [14] = assay: Inhibition of TcsL-induced cytotoxicity against African green monkey Vero cells assessed as reversal of toxin-induced cell rounding at 30 uM in presence of TcsL after 16 hrs by inverted microscopic analysis relative to ABMA; assay type: functional, Chlorocebus sabaeus; method in brief: as §2
A549 [15] = assay: Induction of morphological changes in human A549 cells assessed as change in mitochondria at 30 uM incubated for 24 hrs by MitoTracker Red based inverted microscopic method; assay type: functional, cell-based
Vero [16] = assay: Selectivity index, ratio of CC50 for cytotoxicity against African green monkey Vero cells to EC50 for cytoprotective activity in TcsL-induced cytotoxicity in African green monkey Vero cells; parameters: species or system Chlorocebus sabaeus
A549 [17] = assay: Induction of morphological changes in human A549 cells assessed as change in endoplasmic reticulum at 30 uM incubated for 24 hrs by cyto-painter dye based inverted microscopic method; assay type: functional, cell-based
Vero [18] = assay: Cytoprotection activity in African green monkey Vero cells assessed as inhibition of diphtheria induced toxicity incubated for 20 hrs followed by replacement of [14c]-Leucine containing medium and measured after 4 hrs by liquid scintillation analysis; assay type: functional, cell-based; settings: Chlorocebus sabaeus
Zaire ebolavirus [19] = assay: Antiviral activity against Zaire EBOV-mayinga expressing GFP infected in human HeLa cells preincubated for 1 hr followed by viral infection after 24 hrs by DAPI-staining based fluorescence assay relative to control; assay type: functional, 1976
Vero [20] = assay: Inhibition of TcdB-induced cytotoxicity against African green monkey Vero cells assessed as reversal of toxin-induced cell rounding after 4 hrs by inverted microscopic analysis; assay type: functional, cell-based; settings: Chlorocebus sabaeus; method in brief: as §2
PC-3 = assay: Cytoprotection activity in human PC3 cells assessed as inhibition of diphtheria induced toxicity incubated for 20 hrs followed by replacement of [14c]-Leucine containing medium and measured after 4 hrs by liquid scintillation analysis; assay type: functional, cell-based
L929 [21] = assay: Cytoprotective activity in Pseudomonas aeruginosa exotoxin induced toxicity in mouse L929 cells assessed as protection factor after 18 hrs by liquid scintillation analysis relative to untreated control; assay type: functional; method in brief: as §1
A549 [22] = assay: Inhibition of colony formation in human A549 cells assessed as reduction in colony forming unit at 30 to 60 uM incubated for 16 hrs followed by fresh medium supplementation and measured after 7 days by crystal violet-staining based assay; assay type: cell-based; settings: a549, 16 h
Method in brief: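 Colony-forming assay of A549 cells with compound at 30 or 60 μM, DMSO vehicle, and paclitaxel (5 μM) as positive control; n = 2.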

Zaire ebolavirus [23] = assay: Antiviral activity against Zaire EBOV-Mayinga expressing GFP infected in human HeLa cells preincubated for 1 hr followed by viral infection after 24 hrs by DAPI-staining based fluorescence assay; assay type: functional, organism-based; settings: Zaire, 1976, HeLa
HUVEC [24] = assay: Cytoprotection activity in HUVEC assessed as inhibition of diphtheria induced toxicity by measuring protein synthesis at 15 to 60 uM incubated for 20 hrs followed by replacement of [14c]-Leucine containing medium and measured after 4 hrs by liquid scintillation analysis; assay type: functional, cell-based; settings: Homo sapiens

COc1ccc(Br)cc1CNC12CC3CC(C)(CC(C)(C3)C1)C2
selectivity ratio [1]: 120
Ratio EC50 (Zaire ebolavirus [2]): 6.6
inhibition (Lyssavirus rabies): Active
EC50 (L929 [3]): 20.8 µM
EC50 (A549 [4]): 25.7 µM
fold change (FC) (A549 [5]): 6.3
Activity (A549 [6]): Active
Activity (DLD-1): Active
Activity (A549 [7]): Active
EC50 (Vero [8]): 15.8 µM
Activity (A549 [9]): inactive
Activity (A549 [10]): Active
Activity (HUVEC [11]): Toxic
Activity (A549 [12]): Non-Toxic
Ratio CC50/EC50 (A549 [13]): 4.7
fold change (FC) (Vero [14]): 5.6
Activity (A549 [15]): inactive
Ratio CC50/EC50 (Vero [16]): 7.38
Activity (A549 [17]): inactive
Activity (Vero [18]): Active
inhibition (INH) (Zaire ebolavirus [19]): >50%
EC50 (Vero [20]): 38.6 µM
Activity (PC-3): Active
fold change (FC) (L929 [21]): 4.8
Activity (A549 [22]): Non-Toxic
EC50 (Zaire ebolavirus [23]): 0.908 µM
Activity (HUVEC [24]): Active
